From paper PMC4357494 (Journal of molecular biology, 2014) come the findings set out here.

Test [1] has as its system Bcl-2 3256 cells (Bcl-2 dependent).
In test [2] the test system is Mcl-1 2640 cells (Mcl-1 dependent). The experiment in a line: BH3 profiling, Mcl-1 2640. The test is classed as cell-based, murine. The conditions noted are these: 5 μM peptide. Summed up:
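Myc-driven murine leukemia line, Mcl-1 dependent, grown in RPMI 1640 with 10% FBS and […] 2-mercaptoethanol. Permeabilized cells at 2×10^4/well, triplicate wells, exposed to peptides including 5 μM. JC-1 read-out; depolarization expressed as percentage relative to FCCP (full) and DMSO (none). At least three biological replicates.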

The next test has as its system Bcl-xL. Nature of the test: Yeast-surface display, dual color fluorescence binding with competitors. Particulars: 100-fold excess of each competitor, yeast-displayed peptide. On the set-up: species or system human. In short, it runs like this: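 Yeast displaying BH3 peptides incubated with 10 nM Bcl-xL plus 1 μM each of Mcl-1, Bfl-1, Bcl-2 and Bcl-w, competitors premixed. Proteins are E. coli-expressed human constructs. Detection uses primary and labeled secondary antibodies: FITC marks peptide expression, APC marks receptor binding. Flow cytometry with 488 and/or 561 nm excitation.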

A further test concerns the target Mcl-1 (residues 172-327) (Homo sapiens, UniProt Q07820). Nature of the test: Fluorescence polarization binding assay, Mcl-1. The conditions noted are these: FP competition. Summed up:
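E. coli-expressed Mcl-1 (residues 172-327) in competition FP: 20 mM sodium phosphate, 50 mM NaCl, 1 mM EDTA, 0.001% Triton X, 5% DMSO, pH 7.8, 25 °C. Serially diluted unlabeled peptide plus 10 nM fluorescein tracer, 15 min, then protein. Tracer is 18-mer Bim-BH3 with 50 nM Mcl-1, or 23-mer Hrk-BH3 with 500 nM Mcl-1.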
(In general: In fluorescence polarisation assays a small probe gives low polarisation when free and higher when bound to something large.)

The target in the next test is T1, Bcl-w (residues 1-164) (Homo sapiens, UniProt Q92843).
T1 sequence (Q92843 1-164): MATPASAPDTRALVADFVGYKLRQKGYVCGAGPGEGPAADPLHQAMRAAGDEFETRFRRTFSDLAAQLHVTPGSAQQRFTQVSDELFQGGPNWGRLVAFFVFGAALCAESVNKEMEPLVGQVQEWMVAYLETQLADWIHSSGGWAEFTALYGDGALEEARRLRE
The experiment in a line: Fluorescence polarization competition binding assay, Bcl-w. Particulars: four mutations combined. Summed up: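 E. coli-expressed Bcl-w (residues 1-164), 50 nM final, competed against 10 nM N-terminal fluorescein 18-mer Bim-BH3. Unlabeled peptide serially diluted and premixed with tracer 15 min before protein. Buffer: 20 mM sodium phosphate, 50 mM NaCl, 1 mM EDTA, 0.001% Triton X, 5% DMSO, pH 7.8, 25 °C.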

For test [3], the target named is T2, Bcl-2 (residues 1-217) (Homo sapiens, UniProt P10415). The experiment in a line: Fluorescence polarization competition binding assay, Bcl-2. Summed up: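 Human Bcl-2 (residues 1-217), expressed in E. coli. Buffer: 20 mM sodium phosphate, 50 mM NaCl, 1 mM EDTA, 0.001% Triton X, 5% DMSO, pH 7.8, 25 °C. Competition: test peptide serially diluted, 10 nM fluorescein Bim-BH3 added, 15 min at RT, then 50 nM Bcl-2 (final). Anisotropy read over 2-48 h, then curves fit. Direct: titrated protein, 10 nM probe, read 4-24 h.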

Test [4] deals with T3, Bcl-xL (residues 1-209) (Homo sapiens, UniProt Q07817). Nature of the test: Fluorescence polarization competition binding assay, Bcl-xL.
Another test has as its system DHL10 cells. Nature of the test: BH3 profiling, DHL10. The class given is cell-based. Particulars: Bax- and Bak-deleted cell line. In short, it runs like this: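 Test peptides (N-acetylated, C-amidated) titrated onto permeabilized Su-DHL10 cells (RPMI 1640, 10% FBS), 2×10^4 cells/well, triplicate wells per concentration. JC-1 fluorescence gives membrane-potential loss, normalized as 1 – [(Dsample–DFCCP)/(DDMSO–DFCCP)] against FCCP and DMSO. EC50 from global fit with linked baselines; at least three biological replicates, 2-3 days of culture apart.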

In test [5] the target is primary human platelets (Bcl-xL dependent) (Homo sapiens, UniProt Q07817). Particulars: primary human platelet samples.
The target of test [6] is OCI-Ly1 cells (Bcl-2 dependent) (Homo sapiens, UniProt P10415).
The target of test [7] is T3, Bcl-xL (residues 1-209). Nature of the test: fluorescence polarisation.
Test [8] addresses T2, Bcl-2 (residues 1-217). The experiment in a line: fluorescence polarisation.
Test [9] concerns the target Bcl-xL (residues 1-209) (human, UniProt Q07817-1 1-209). Nature of the test: fluorescence polarisation.
The target of test [10] is Bcl-2 (residues 1-217) (human, UniProt P10415 1-217). Nature of the test: fluorescence polarisation.

Where a SMILES comes first, the peptide text is derived from it.

T3 sequence (Q07817 1-209): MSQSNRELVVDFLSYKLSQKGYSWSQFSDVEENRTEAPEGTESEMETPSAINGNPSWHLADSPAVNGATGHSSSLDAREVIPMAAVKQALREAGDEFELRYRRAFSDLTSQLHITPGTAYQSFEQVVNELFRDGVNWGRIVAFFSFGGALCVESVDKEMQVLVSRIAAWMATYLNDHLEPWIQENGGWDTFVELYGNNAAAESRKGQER
T2 sequence (P10415 1-217): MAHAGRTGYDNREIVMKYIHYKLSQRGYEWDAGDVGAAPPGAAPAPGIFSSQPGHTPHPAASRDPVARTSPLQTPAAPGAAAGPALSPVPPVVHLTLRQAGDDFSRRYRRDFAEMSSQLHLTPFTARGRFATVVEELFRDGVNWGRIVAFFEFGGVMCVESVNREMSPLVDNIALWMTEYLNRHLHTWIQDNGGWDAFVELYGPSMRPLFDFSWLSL
Chain of Bcl-xL (residues 1-209) (human, UniProt Q07817-1 1-209) (Q07817 1-209): as the sequence (Q07817 1-209) above
Chain of OCI-Ly1 cells (Bcl-2 dependent) (P10415 whole entry, the tested form may be a part): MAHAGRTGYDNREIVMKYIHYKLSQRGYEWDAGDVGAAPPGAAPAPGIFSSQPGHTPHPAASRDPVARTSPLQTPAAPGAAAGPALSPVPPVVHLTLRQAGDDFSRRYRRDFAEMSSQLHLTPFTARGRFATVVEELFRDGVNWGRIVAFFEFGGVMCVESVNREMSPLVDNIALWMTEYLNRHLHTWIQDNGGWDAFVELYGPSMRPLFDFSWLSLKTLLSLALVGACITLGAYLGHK
Chain of primary human platelets (Bcl-xL dependent) (Q07817 1-209): as the sequence (Q07817 1-209) above
Chain of Bcl-2 (residues 1-217) (human, UniProt P10415 1-217) (P10415 1-217): as the sequence (P10415 1-217) above
Chain of Mcl-1 (residues 172-327) (Q07820 172-327): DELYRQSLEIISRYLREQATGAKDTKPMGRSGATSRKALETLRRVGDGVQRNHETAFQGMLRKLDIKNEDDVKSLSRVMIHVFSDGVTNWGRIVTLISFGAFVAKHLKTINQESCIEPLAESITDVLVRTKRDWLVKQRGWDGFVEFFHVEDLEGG

By EC50 is commonly meant the concentration at which the effect is half-maximal. Low values mean a more potent agent, high ones a less potent agent. Molecule `CC[C@H](C)[C@H](NC(=O)[C@H](CCC(=O)O)NC(=O)[C@H](CCCNC(=N)N)NC(=O)[C@H](C)NC(=O)[C@H](Cc1c[nH]c2ccccc12)NC(=O)[C@H](CCC(N)=O)NC(C)=O)C(=O)NCC(=O)N[C@@H](C)C(=O)N[C@@H](CCC(N)=O)C(=O)N[C@@H](CC(C)C)C(=O)N[C@@H](CCCNC(=N)N)C(=O)N[C@@H](CCCNC(=N)N)C(=O)N[C@@H](CCSC)C(=O)N[C@@H](C)C(=O)N[C@@H](CC(=O)O)C(=O)N[C@@H](CC(=O)O)C(=O)N[C@@H](CC(C)C)C(=O)N[C@@H](CC(N)=O)C(=O)N[C@@H](C)C(=O)N[C@@H](CCC(N)=O)C(=O)N[C@@H](Cc1ccc(O)cc1)C(=O)N[C@@H](CCC(=O)O)C(=O)N[C@@H](CCCNC(=N)N)C(N)=O` [Puma, reference compound] came in with an EC50 in [1] of 663 ± 223 nM. The “depolarization in the Mcl-1 dependent line (in words)” value in test [2] is listed as “strong response”.

In general, Kd refers to the concentration at which binding is half-saturated. A low value points to higher affinity. The Ki is the equilibrium dissociation constant of an inhibitor or competing ligand from its target. A high value points to a looser hold on the target. For the molecule `CC[C@H](C)[C@H](NC(=O)[C@H](CCC(=O)O)NC(=O)[C@@H]1CCCN1C(=O)[C@H](CCCNC(=N)N)NC(C)=O)C(=O)N[C@@H](Cc1c[nH]c2ccccc12)C(=O)N[C@@H](Cc1ccc(O)cc1)C(=O)N[C@@H](C)C(=O)N[C@@H](CCC(N)=O)C(=O)NCC(=O)N[C@@H](CC(C)C)C(=O)N[C@@H](CCCCN)C(=O)N[C@@H](CCCNC(=N)N)C(=O)N[C@@H](Cc1ccccc1)C(=O)NCC(=O)N[C@@H](CC(=O)O)C(=O)N[C@@H](CCC(=O)O)C(=O)N[C@@H](Cc1ccccc1)C(=O)N[C@@H](CC(N)=O)C(=O)N[C@@H](C)C(=O)N[C@@H](Cc1ccc(O)cc1)C(=O)N[C@@H](Cc1ccc(O)cc1)C(=O)N[C@@H](C)C(=O)N[C@@H](CCCNC(=N)N)C(N)=O` [XXA1] (Ac-RPEIWYAQGLKRFGDEFNAYYAR-NH2), the “binding to Bcl-xL in the presence of competitor pro-survival proteins” value with Bcl-xL was “robust binding”. The same molecule returned an EC50 in test [1] of 540 ± 183 nM. The “competition with fluorescently labeled Bim-BH3 for binding to Mcl-1 (in words)” value on Mcl-1 (residues 172-327) is reported as “Neither XXA1 nor XXA1_G2gE could compete”. Also, the “weakening of binding to Bcl-w relative to Bim-BH3” value at Bcl-w (residues 1-164) is listed as ~ 150 fold. Further, the Kd on Bcl-2 (residues 1-217) [3] was about 17 nM. For the same molecule, on Bcl-xL (residues 1-209) [4], the Ki was at most 0.1 nM. The “affinity for Bcl-xL (in words)” value at Bcl-xL (residues 1-209) [4] (FP competition with fluorescein 18-residue Bim-BH3) is reported as “sub-nanomolar”. For the same molecule, the “non-specific pore forming activities” value in the test on DHL10 cells is reported as “None”. In [5], the “depolarization of platelets (in words)” value is “potent depolarization”. Besides, the “depolarization in the Mcl-1 dependent line (in words)” value in test [2] is given as “low amount of depolarization”.

For the molecule `CC[C@H](C)[C@H](NC(C)=O)C(=O)N[C@@H](Cc1c[nH]c2ccccc12)C(=O)N[C@@H](Cc1ccc(O)cc1)C(=O)N[C@@H](C)C(=O)N[C@@H](CCC(N)=O)C(=O)NCC(=O)N[C@@H](CC(C)C)C(=O)N[C@@H](CCCCN)C(=O)N[C@@H](CCCNC(=N)N)C(=O)N[C@@H](Cc1ccccc1)C(=O)NCC(=O)N[C@@H](CC(=O)O)C(=O)N[C@@H](CCC(=O)O)C(=O)N[C@@H](Cc1ccccc1)C(=O)N[C@@H](CC(N)=O)C(=O)N[C@@H](C)C(=O)N[C@@H](Cc1ccc(O)cc1)C(=O)N[C@@H](CCCCN)C(N)=O` [Y4eK_18] (Ac-IWYAQGLKRFGDEFNAYK-NH2), in test [6], the “weaker response than XXA1_Y4eK” value is reported as 3-4 fold. The “weaker binding to Bcl-2 than parent XXA1_Y4eK” value on Bcl-2 (residues 1-217) [3] is reported as ~ 5 fold. Moreover, at Bcl-xL (residues 1-209) [4], the “reduction of affinity for Bcl-xL relative to XXA1_Y4eK” value was ~ 18 fold.

For the molecule `CC[C@H](C)[C@H](NC(=O)[C@H](CCC(=O)O)NC(=O)[C@@H]1CCCN1C(=O)[C@H](CCCNC(=N)N)NC(C)=O)C(=O)N[C@@H](Cc1c[nH]c2ccccc12)C(=O)N[C@@H](Cc1ccc(O)cc1)C(=O)N[C@@H](C)C(=O)N[C@@H](CCC(N)=O)C(=O)NCC(=O)N[C@@H](CC(C)C)C(=O)N[C@@H](CCCCN)C(=O)N[C@@H](CCCNC(=N)N)C(=O)N[C@@H](Cc1ccccc1)C(=O)NCC(=O)N[C@@H](CC(=O)O)C(=O)N[C@@H](CCC(=O)O)C(=O)N[C@@H](Cc1ccccc1)C(=O)N[C@@H](CC(N)=O)C(=O)N[C@@H](C)C(=O)N[C@@H](Cc1ccc(O)cc1)C(=O)N[C@@H](CCCCN)C(N)=O` [Y4eK_21] (Ac-RPEIWYAQGLKRFGDEFNAYK-NH2), in test [6], the “weaker response than XXA1_Y4eK” value is listed as 3-4 fold. Further, the Ki at Bcl-2 (residues 1-217) [3] came out at 430 nM; on Bcl-xL (residues 1-209) [4], 0.4 nM. Besides, the “specificity for Bcl-xL over Bcl-2” value on Bcl-2 (residues 1-217) [3] (ratio of FP binding constants) is ~ 1000 fold.

In the test with Bcl-xL (residues 1-209) [7], “Bim-BH3 with the point mutation E2gG (peptide)” gave a Ki of under 0.1 nM. This molecule also came in with a fold weaker binding than Bim-BH3 with Bcl-2 (residues 1-217) [8] of 7 fold.

On to “Bim-BH3 with the point mutation I2dY (peptide)”, for which the Ki with Bcl-xL (residues 1-209) [7] is under 0.1 nM. Further, the fold weaker binding than Bim-BH3 with Bcl-2 (residues 1-217) [8] came to 5 fold.

In the test with Bcl-xL (residues 1-209) [7], “Bim-BH3 with the point mutation I3dF (peptide)” showed a Ki of under 0.1 nM.

“Bim-BH3 with the point mutation R3bK (peptide)” yielded a Ki with Bcl-xL (residues 1-209) [7] of under 0.1 nM.

In the test with Bcl-xL (residues 1-209) [7], Hrk-BH3, unlabeled 23-residue peptide had a Ki of 10 nM.

Puma-BH3, unlabeled 23-residue peptide: in the test with Bcl-xL (residues 1-209) [7], the Ki worked out at 2 nM.

As to Ac-WAAQRYGRELRRMSDEFVDSFKK-NH2 [Bad-BH3, unlabeled 23-residue peptide], the Ki in the test with Bcl-xL (residues 1-209) [9] was at most 0.1 nM.

Take Ac-IWYAQGLKRFGDEFNAYK-NH2 (designed binder) [Y4eK_18]: in the test with Bcl-2 (residues 1-217) [10], the “fold weaker binding than XXA1_Y4eK” value is about 5 fold. Besides, in the test with Bcl-xL (residues 1-209) [9], the Ki is about 2 nM.
